STAT3 blocker = STAT3 signaling inhibition. U3A cells, IL-6 STAT3-luciferase reporter, luminescence; host cell line lacks STAT1. inhibition, % at 5.5 µM. actives 0.89% (n = 190,000);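 active means inhibition above the mean inhibition across all screened compounds plus 3 SD, cut at about 44% in these data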;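 further: 0% = DMSO only wells and 100% = 100 µM nifuroxazide control wells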
PERK inhibitor = blocks human PERK kinase. AID 1416. CHO PERK-DD fusion, SEAP luminescence translation reporter. inhibition, % at 5.6 µM. actives 0.17% (n = 220,000);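 active means inhibition above the mean inhibition of all tested compounds plus 3 SD, set separately per screening campaign, cut at about 2.9% in these data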;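 further: PERK kinase domain activated by AP20187 dimerizer at 100 nM; 0% = DMSO with dimerizer and 100% = rapamycin at 8.4 µM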
Target sequence (Q9NZJ5 whole entry, looked up, the tested form may be a part): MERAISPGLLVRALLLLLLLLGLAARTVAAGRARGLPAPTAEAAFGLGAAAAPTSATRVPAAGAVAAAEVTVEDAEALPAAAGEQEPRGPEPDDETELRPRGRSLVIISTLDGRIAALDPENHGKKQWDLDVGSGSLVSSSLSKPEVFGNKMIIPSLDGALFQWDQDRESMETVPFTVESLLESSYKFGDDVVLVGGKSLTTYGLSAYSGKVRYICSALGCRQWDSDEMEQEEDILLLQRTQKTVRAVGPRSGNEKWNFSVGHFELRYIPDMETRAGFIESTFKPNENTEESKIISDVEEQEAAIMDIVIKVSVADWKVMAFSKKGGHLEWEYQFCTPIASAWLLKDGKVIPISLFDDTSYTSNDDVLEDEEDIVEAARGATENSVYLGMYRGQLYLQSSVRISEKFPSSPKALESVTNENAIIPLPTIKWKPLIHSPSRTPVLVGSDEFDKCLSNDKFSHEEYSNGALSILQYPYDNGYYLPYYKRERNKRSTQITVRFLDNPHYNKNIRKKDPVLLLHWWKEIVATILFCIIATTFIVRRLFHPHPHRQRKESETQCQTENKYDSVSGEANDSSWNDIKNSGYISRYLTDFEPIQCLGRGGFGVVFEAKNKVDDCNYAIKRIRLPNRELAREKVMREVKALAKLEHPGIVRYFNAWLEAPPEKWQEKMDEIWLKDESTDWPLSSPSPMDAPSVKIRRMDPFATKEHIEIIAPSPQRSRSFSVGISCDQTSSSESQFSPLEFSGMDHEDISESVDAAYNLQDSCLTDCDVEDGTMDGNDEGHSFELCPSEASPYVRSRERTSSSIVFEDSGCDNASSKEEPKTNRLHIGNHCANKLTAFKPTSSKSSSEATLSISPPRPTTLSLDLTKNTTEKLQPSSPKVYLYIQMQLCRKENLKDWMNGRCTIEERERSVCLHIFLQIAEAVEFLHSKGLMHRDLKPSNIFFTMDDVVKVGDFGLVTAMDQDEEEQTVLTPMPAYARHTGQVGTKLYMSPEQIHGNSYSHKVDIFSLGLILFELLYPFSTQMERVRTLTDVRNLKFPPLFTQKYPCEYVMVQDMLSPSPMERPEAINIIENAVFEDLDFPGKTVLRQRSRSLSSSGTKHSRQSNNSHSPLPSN
STAT3 act-1 = increases IL-6 driven STAT3 reporter signal; AID 871; U3A cells, IL-6 STAT3-luciferase reporter, luminescence; 100% = signal with IL-6 EC80 alone; activation (% of control), % at 5.6 µM; actives 0.91% (n = 190,000);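 active means activation above the screen-wide mean of compound activation plus 3 SD, cut at about 130% in these data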;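 further: 0% = background luminescence of wells with medium and substrate only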
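Test system: Human STAT1-deficient U3A cells with stable STAT3-luciferase reporter | Also added: Interleukin-6, 33 ng/mL | Timing: Compound pre-incubation 1 h before IL-6, then 6 h stimulation at 37 °C | Technique: Luciferase reporter luminescence | Read-out: Percent of IL-6-only median luminescence | Benchmarks: IL-6-only wells as 100% reference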
STAT1 inh = inhibitors of IFN-gamma induced STAT1 signaling | NIH 3T3 STAT1-luciferase reporter, luminescence | inhibition, % at 5.5 µM | actives 0.35% (n = 200,000) | AID 920;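 active means inhibition above a set limit, the mean inhibition across all tested compounds plus 3 SD, cut at about 34% in these data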;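 further: 0% = IFN-gamma with DMSO and 100% = IFN-gamma with 300 µM nifuroxazide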
Platelet DG rel = platelet dense granule release activity; AID 1663; actives 0.22% (n = 300,000); inhibition, %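 (compounds screened at 7.5 µM in platelet-rich plasma)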; human platelet-rich plasma, SFLLRN dense granule ATP release, luminescence;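 active means mean replicate score, as percent of positive control, at or above 50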
STAT3 act-2 = STAT3 activation, confirmation assay | shares compounds with STAT3 act-1 | U3A STAT3-luciferase reporter, IL-6 potentiation, luminescence; U3A cells lack STAT1; 100 means same as IL-6 alone | potentiation (% of control), % at 5.7 µM | actives 64% (n = 1,200);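 active means percent activation of the STAT3 luciferase reporter above a set limit taken from the earlier primary screen, cut at about 130% in these data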;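 further: 0% = background signal of medium plus substrate and 100% = median of IL-6 with DMSO wells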
NFkB act STAT3ct = NF-kappaB activation in STAT3 activator counter-screen; activation (% of control), % at 5.7 µM; actives 11% (n = 1,200); shares compounds with STAT3 act-1; human cells, NF-kappaB reporter activation; in the data active means activation above about 120%;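 further: reporter induced by TNF-alpha stimulation; 100% = median of stimulated DMSO wells and 0% = no signal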
STAT1 act STAT3c = counter-screen for STAT3 activators: STAT1 activation; shares compounds with STAT3 act-1; NIH 3T3 STAT1-luciferase reporter, IFN-gamma, luminescence; activation (% of control), % at 5.7 µM; actives 13% (n = 1,200); AID 1318;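 active means activation above the solvent-only control well mean plus 3 SD, set per screening run, cut at about 120% in these data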;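 further: 100% = IFN-gamma with DMSO median signal so 100% means no change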
* hit, by the source's call; x = no result given. Rows were chosen to be rich in hits. Some 1.4% of all compounds tested hit in one or more screens of this group.

SMILES	STAT3 blocker	PERK inhibitor	STAT3 act-1	STAT1 inh	Platelet DG rel	STAT3 act-2	NFkB act STAT3ct	STAT1 act STAT3c
Cc1cc2oc(=O)cc(CN(C)Cc3ccccc3Cl)c2cc1C	x	x	x	x	-7.1	x	x	x
COc1ccc(C)cc1S(=O)(=O)N(C)CC(=O)NC1CCCCCC1	-37.9	-0.6	136.2*	-7.2	0.3	99.5	109.1	97.4
Cc1ccccc1-c1cc2c(nn1)-c1ccccc1C2=O	-52.8	-0.5	144.6*	12.8	4.9	141.3*	101.5	95.8
C/C(=N\Nc1nc2c(s1)CCCC2)c1ccc(Cl)cc1	-66.7	-0.8	158.5*	-0.1	0.7	104.0	121.8*	114.2
CCOC(=O)C1CCN(c2nc(-c3ccc(Br)cc3)nc3ccccc23)CC1	-39.8	0.6	142.5*	4.6	-4.2	137.4*	97.9	88.8
C=CCn1c(COc2ccc(CC)cc2)nnc1SC/C(O)=C(\C#N)c1nc2ccccc2[nH]1	-72.1	0.3	160.3*	7.9	11.5	150.2*	101.9	89.0
Cc1cc(C)cc(OCC(=O)NCC2CCCO2)c1 (stereo not drawn)	33.7	0.0	72.2	17.2	-2.5	x	x	x
COc1ccc(C2c3[nH]c4ccccc4c3CCN2C(=O)c2ccc(=O)n(C)n2)c(F)c1 (stereo not drawn)	-50.3	1.4	148.4*	-9.9	6.0	153.5*	104.2	107.7
Brc1ccc(-c2csc(-c3c[nH]c4ccccc34)n2)cc1	1.4	-0.1	107.5	-25.7	-3.4	x	x	x
CCOC(=O)c1[nH]c2ccccc2c1NC(=S)Nc1cccc(C)c1	-72.8	0.4	162.5*	1.9	-12.5	154.5*	99.6	86.8
Cc1nc2ccc(Br)cn2c1C(=O)N/N=C\c1ccccc1[N+](=O)[O-]	-49.8	-0.2	147.7*	7.1	-0.7	132.5	97.1	101.6
Cc1ccnc(NS(=O)(=O)c2ccc(NS(=O)(=O)c3cc(Cl)ccc3Cl)cc2)n1	x	x	x	x	-21.5	x	x	x
CC1(C)CC(N=Cc2c(O)n(Cc3ccc4c(c3)OCO4)c(=O)c3ccccc23)CC(C)(C)N1	6.1	-0.6	96.5	1.2	-1.0	x	x	x
O=S(=O)(Nc1nc2ccccc2nc1N1CCc2ccccc2C1)c1ccc(Cl)cc1	-43.1	-0.5	136.3*	-23.1	10.6	130.2	110.1	118.0
CCOC(=O)CC1C(=O)NCCN1C1CCCC1 (stereo not drawn)	2.8	0.4	100.5	4.0	12.4	x	x	x
CCOC(=O)c1[nH]c2ccccc2c1NC(=O)C(C)(C)C	2.9	0.7	102.0	0.0	5.5	x	x	x
COC(=O)/C(C#N)=C/c1c[nH]c2ccccc12	-35.0	-0.6	146.5*	-22.2	-3.7	193.4*	128.8*	160.4*
Cc1cc(C)n(-c2nc3ccccc3c(=O)n2OCc2ccc(Cl)cc2)n1	-45.4	-0.4	144.8*	12.4	-5.2	127.7	102.0	94.6
CCCn1c(NC(=O)c2ccccc2)nc2ccccc21	-33.3	-2.2	137.2*	-2.7	-4.9	112.6	105.9	100.2
COC(C(=O)Nc1ccnn1C1CCN(Cc2cnn(C(C)C)c2)CC1)c1ccccc1 (stereo not drawn)	x	x	x	x	4.5	x	x	x
COc1ccc(Nc2nc(-c3cccs3)cs2)c(OC)c1	-8.5	-0.7	110.2	-69.6	5.5	x	x	x
Cc1cc(NC(=O)Cc2cccs2)no1	-47.4	1.4	143.3*	0.9	x	130.8	108.3	99.8
COc1ccc(C2c3[nH]c4ccccc4c3CCN2CCCn2cccn2)c(C)c1C (stereo not drawn)	-67.0	-1.1	162.6*	2.5	-1.4	162.6*	101.0	95.2
CCCCN(C)C(=O)C1CCCN(S(=O)(=O)c2ccc3c(c2)oc(=O)n3C)C1 (stereo not drawn)	x	x	x	x	-4.1	x	x	x
CCOc1ccc(Nc2nc(C)cc(C)c2C#N)cc1	-44.7	0.5	140.4*	2.1	1.6	125.7	102.2	104.2
O=C(Cn1ccnc1)c1ccc(Cl)cc1	x	x	x	x	1.8	x	x	x
CC1CC(C)CN(C(=O)C2CCN(S(=O)(=O)c3c(Cl)cccc3Cl)CC2)C1 (stereo not drawn)	x	x	x	x	-8.8	x	x	x

Screens from PubChem.
